The source of these data is ChEMBL document CHEMBL2440017, “Discovery of a potent, selective, and orally bioavailable histamine H3 receptor antagonist SAR110068 for the treatment of sleep-wake disorders” (Bioorg Med Chem Lett, 2013).

The source made the active and inactive calls. The calls are words filed in the database; no cut-off is given here.

One assay deals with Histamine receptor H3 (Macaca mulatta, UniProt Q865E1). Description: Displacement of [3H]N-alpha-methylhistamine from rhesus monkey histamine H3 receptor expressed in CHO cells. In kind it is cell-based. Put shortly: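 Membranes from CHO cells stably expressing rhesus monkey H3 receptor. Competition binding against [3H]N-α-methylhistamine; Ki values are means of three or more determinations.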
Chain of Histamine receptor H3 (Q865E1 whole entry): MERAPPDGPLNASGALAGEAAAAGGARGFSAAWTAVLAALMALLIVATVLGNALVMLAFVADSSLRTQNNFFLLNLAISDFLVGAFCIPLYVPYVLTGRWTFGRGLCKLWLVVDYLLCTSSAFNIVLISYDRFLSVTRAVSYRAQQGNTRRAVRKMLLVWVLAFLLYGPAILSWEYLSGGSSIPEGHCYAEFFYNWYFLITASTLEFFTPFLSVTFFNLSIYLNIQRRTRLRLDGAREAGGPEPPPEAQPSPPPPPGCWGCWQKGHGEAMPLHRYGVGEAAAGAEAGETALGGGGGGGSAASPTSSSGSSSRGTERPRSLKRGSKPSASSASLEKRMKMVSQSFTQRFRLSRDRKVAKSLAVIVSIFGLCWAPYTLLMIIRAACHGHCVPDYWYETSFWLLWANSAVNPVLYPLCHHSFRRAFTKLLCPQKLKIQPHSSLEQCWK

In assay [1] the test system is Rattus norvegicus. Description: Awakening activity in rat assessed as increased wakefulness at 10 mg/kg, po after 1 hr. In kind it is functional, organism-based. Also noted: dose 10 mg/kg. Put shortly: (§1)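 Rats given compound orally at 3 or 10 mg/kg, or reference drugs i.p. or p.o. at 10 mg/kg. EEG recorded during the light phase and scored as wakefulness, slow wave sleep and REM sleep. Time-course analysis of the effects.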

The subject of assay [2] is Rattus norvegicus. Description: Awakening activity in rat assessed as decrease of theta rhythm at 10 mg/kg, po after 3 to 4 hrs. In kind it is functional, organism-based. Also noted: dose 10 mg/kg.
For assay [3], the system named is Rattus norvegicus. Briefly: Awakening activity in rat assessed as increased wakefulness at 10 mg/kg, po after 3 to 4 hrs. It is filed as functional, organism-based. Set-up: dose 10 mg/kg. The essentials: as §1
Assay [4] concerns Rattus norvegicus. Briefly: Awakening activity in rat assessed as increased wakefulness at 10 mg/kg, ip after 3 hrs. In kind it is functional, organism-based. Also noted: dose 10 mg/kg. Put shortly: as §1
In assay [5] the test system is Rattus norvegicus. Briefly: Awakening activity in rat assessed as decrease in slow wave and REM sleep at 10 mg/kg, po. In kind it is functional, organism-based. Set-up: dose 10 mg/kg.
In assay [6] the test system is Rattus norvegicus. Description: Awakening activity in rat assessed as increased wakefulness at 10 mg/kg, po. In kind it is functional, organism-based. Also noted: dose 10 mg/kg.

Consider `CC1CCCN1C1CCN(c2ccc(NC(=O)C3CCCO3)cc2)C1` (mixture of isomers), for which, on Histamine receptor H3, the affinity, expressed as Ki, was 8.7 nM. On the same count and under the same terms, under `CC(=O)N1CCCC1C(=O)Nc1ccc(N2CCC(N3CCCC3C)C2)cc1` (mixture of isomers) stands 14.1 nM.

With `CNC(=O)c1ccc(Oc2ccc3c(c2)CCN(C2CCC2)CC3)nc1`, the result in the assay on Rattus norvegicus [1] was Active. `Cc1cc(N2CCC(N3CCCC3C)C2)ccc1NC(=O)C1CCCO1` (mixture of isomers) returned an inhibition constant Ki on Histamine receptor H3 of 7.34 nM. The same measure, in the same setting: in the case of `Cc1cc(N2CC[C@@H](N3CCC[C@@H]3C)C2)ccc1NC(=O)C1CCOCC1` (racemic) it was 3.9 nM.

Take `CC1CCCN1C1CCN(c2ccc(NC(=O)C3CC4CCC3C4)cc2)C1` (configuration not stated): the inhibition constant Ki on Histamine receptor H3 was 15.7 nM. Still for that read-out and setting: under `Cc1cc(N2CCC(N3CCCC3C)C2)ccc1NC(=O)C1CC2CCC1C2` (mixture of isomers) stands 19.9 nM. The same measure, in the same setting: under `Cc1cc(N2CCC(N3CCCC3C)C2)ccc1NC(=O)C1CCCCC1` (mixture of isomers) stands 9 nM; under `Cc1cc(N2CC[C@H](N3CCC[C@@H]3C)C2)ccc1NC(=O)C1CCCCC1`, 0.39 nM; under `CC(=O)N1CCCC1C(=O)Nc1ccc(N2CCC(N3CCCC3C)C2)c(C)c1` (mixture of isomers), 44.9 nM. Still for that read-out and setting: under `Cc1cc(N2CC[C@H](N3CCC[C@@H]3C)C2)ccc1NC(=O)CC1CCCC1` stands 0.85 nM.

With `C[C@@H]1CCCN1CCc1cc2cc(-c3ccc(C#N)cc3)ccc2o1`, the result with Rattus norvegicus [2] and in the assay on Rattus norvegicus [3] was Active. Consider `Cc1cc(NC(=O)C2CCCO2)ccc1N1CCC(N2CCCC2C)C1` (mixture of isomers), for which, on Histamine receptor H3, the affinity, expressed as Ki, was 17 nM. In the case of `Cc1cc(N2CC[C@H](N3CCC[C@@H]3C)C2)ccc1NC(=O)C1CCCO1` (some centres not stated), the Ki on Histamine receptor H3 came to 7.33 nM.

Consider `O=C(c1ccc(OCCCc2c[nH]cn2)cc1)C1CC1`, for which the result with Rattus norvegicus [4] was Active. Turning to `Cc1cc(N2CC[C@H](N3CCC[C@@H]3C)C2)ccc1NC(=O)C1CC2CCC1C2` (some centres not stated), the Ki on Histamine receptor H3 is 0.55 nM. Take `S=C(NC1CCCCC1)N1CCC(c2cnc[nH]2)CC1`: the result in the assay on Rattus norvegicus [5] and in the assay on Rattus norvegicus [6] was Active. With `Cc1cc(NC(=O)C2CC3CCC2C3)ccc1N1CCC(N2CCCC2C)C1` (mixture of isomers), affinity at Histamine receptor H3 was put at a Ki of 130 nM. Same read-out and setting: in the case of `Cc1cc(N2CC[C@H](N3CCC[C@@H]3C)C2)ccc1NC(=O)C1C(C)(C)C1(C)C` it was 0.55 nM. As for `CC(=O)N1CCCC1C(=O)Nc1ccc(N2CCC(N3CCCC3C)C2)cc1C` (mixture of isomers), the Ki at Histamine receptor H3 turned out to be 57.7 nM.
